Assay [1] concerns the target Cholinesterase (Equus caballus) (UniProt P81908). Put plainly: Selectivity ratio of Galanthamine IC50 to compound IC50 for equine BChE.
A short description of assay [2]: Selectivity ratio of IC50 for electric eel AChE to IC50 for equine serum BuChE.
The nature of assay [3]: Selectivity ratio of IC50 for equine serum BuChE to IC50 for electric eel AChE.
The target in another assay is Cholinesterase (Equus caballus, UniProt P81908). As to the kind of experiment: Inhibition of equine serum BuChE using S-butyrylthiocholine chloride as substrate incubated for 15 mins prior to substrate addition measured after 30 mins by Ellman's method. Put shortly:
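Modified Ellman method in 0.1 M sodium phosphate buffer, pH 8. Samples were dissolved in DMSO (1 mg/mL stock; 1% DMSO final). Equine serum BChE was preincubated with sample for 15 min at 25 °C. DTNB (10 mM stock) and S-butyrylthiocholine chloride were then added, and absorbance was read at 412 nm after 30 min. Triplicate, blank-corrected, % inhibition versus control.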
A general note: Ellman's reagent forms a yellow product with free thiols.

The target in another assay is Acetylcholinesterase (Electrophorus electricus, UniProt O42275). As to the kind of experiment: Inhibition of electric eel AChE using […] as substrate incubated for 15 mins prior to substrate addition measured after 30 mins by Ellman's method.
Chain of Acetylcholinesterase (O42275 whole entry): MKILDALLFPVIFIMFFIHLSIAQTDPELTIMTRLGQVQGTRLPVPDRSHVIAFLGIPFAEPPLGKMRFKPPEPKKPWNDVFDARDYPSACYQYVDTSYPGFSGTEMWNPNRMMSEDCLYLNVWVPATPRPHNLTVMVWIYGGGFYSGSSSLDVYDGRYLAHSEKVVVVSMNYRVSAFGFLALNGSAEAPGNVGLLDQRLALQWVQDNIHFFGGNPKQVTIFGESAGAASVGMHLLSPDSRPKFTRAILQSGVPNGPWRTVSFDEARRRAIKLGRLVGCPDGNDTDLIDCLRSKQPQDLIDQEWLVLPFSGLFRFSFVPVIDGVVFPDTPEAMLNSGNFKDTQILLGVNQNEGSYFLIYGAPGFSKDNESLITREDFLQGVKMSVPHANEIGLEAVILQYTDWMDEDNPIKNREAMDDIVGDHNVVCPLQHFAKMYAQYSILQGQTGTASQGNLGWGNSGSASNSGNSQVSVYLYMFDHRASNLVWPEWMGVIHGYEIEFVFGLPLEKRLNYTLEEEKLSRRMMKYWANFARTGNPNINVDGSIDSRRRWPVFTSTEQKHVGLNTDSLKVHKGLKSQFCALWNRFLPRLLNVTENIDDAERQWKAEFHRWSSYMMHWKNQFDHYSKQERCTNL

Chain of Cholinesterase (Equus caballus) (P81908 whole entry): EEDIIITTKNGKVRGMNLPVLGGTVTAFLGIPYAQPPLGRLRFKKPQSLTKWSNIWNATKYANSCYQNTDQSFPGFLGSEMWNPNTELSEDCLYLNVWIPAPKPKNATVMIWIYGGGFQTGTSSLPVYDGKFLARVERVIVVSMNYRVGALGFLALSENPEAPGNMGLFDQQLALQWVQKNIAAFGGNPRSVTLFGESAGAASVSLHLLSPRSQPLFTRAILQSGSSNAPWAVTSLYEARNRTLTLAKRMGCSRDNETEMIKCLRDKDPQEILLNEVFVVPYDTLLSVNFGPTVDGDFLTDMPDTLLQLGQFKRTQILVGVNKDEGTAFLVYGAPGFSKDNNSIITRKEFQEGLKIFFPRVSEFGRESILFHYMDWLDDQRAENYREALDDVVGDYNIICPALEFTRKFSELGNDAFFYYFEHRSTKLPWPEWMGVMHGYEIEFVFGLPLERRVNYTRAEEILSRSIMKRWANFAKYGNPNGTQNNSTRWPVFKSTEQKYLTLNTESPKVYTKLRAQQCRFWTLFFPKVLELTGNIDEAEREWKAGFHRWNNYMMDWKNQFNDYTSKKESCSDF
Chain of Cholinesterase (P81908 whole entry): as above

For the compound `O=C1NC2=C(CNC/C2=C\c2ccccc2Cl)C(c2ccccc2Cl)N1` (stereo not given), the Ratio IC50 in assay [1] stood at 2; in assay [2], 9.57; in assay [3] it was 0.1. Moreover, the IC50 was 2.51 µM on Cholinesterase and 24.1 µM at Acetylcholinesterase.
For `O=C1NC2=C(CNC/C2=C\c2ccc(F)cc2)C(c2ccc(F)cc2)N1` (stereo not given), in that order: 2, 2.34, 0.43, 18.9 µM and 44.2 µM.
For `Cc1ccccc1/C=C1\CNCC2=C1NC(=S)NC2c1ccccc1C` (stereo not given) the same measures were 2, 12.9, 0.08, 3.07 µM and 39.7 µM.
For `S=C1NC2=C(CNC/C2=C\c2ccccc2Cl)C(c2ccccc2Cl)N1` (stereo not given), the values for the Ratio IC50 in assay [1], in assay [2] and in assay [3] were 2, 11.1 and 0.09, respectively. For the same compound, the IC50 on Cholinesterase came out at 2.91 µM; on Acetylcholinesterase, 32.4 µM.
Turning to `S=C1NC2=C(CNC/C2=C\c2ccc(Cl)cc2)C(c2ccc(Cl)cc2)N1` (stereo not given), the figures for the Ratio IC50 in assay [1], in assay [2] and in assay [3] were 2, 0.35 and 2.78, respectively. The IC50 against Cholinesterase amounted to 6.26 µM; against Acetylcholinesterase, 2.25 µM.
For `O=C1NC2=C(CNC/C2=C\c2ccc(Cl)cc2)C(c2ccc(Cl)cc2)N1` (stereo not given), in that order: 2, 2.2, 0.45, 16.7 µM and 36.8 µM.
In the case of `O=C1NC2=C(CNC/C2=C\c2cccc([N+](=O)[O-])c2)C(c2cccc([N+](=O)[O-])c2)N1` (stereo not given), the Ratio IC50 in assay [1] was found to be 2; in assay [2] it was 2.73; in assay [3] it was 0.37. The IC50 came to 10.3 µM at Cholinesterase and 28.3 µM against Acetylcholinesterase.
For `Cc1ccc(/C=C2\CNCC3=C2NC(=S)NC3c2ccc(C)cc2)cc1` (stereo not given), in that order: 2, 5.95, 0.17, 6.27 µM and 37.5 µM.
For `COc1ccccc1/C=C1\CNCC2=C1NC(=O)NC2c1ccccc1OC` (stereo not given), in that order: 2, 3.75, 0.27, 10.7 µM and 40.2 µM.
For `O=C1NC2=C(CNC/C2=C\c2ccccc2F)C(c2ccccc2F)N1` (stereo not given), in that order: 2, 5.61, 0.18, 3.31 µM and 18.6 µM.
Turning to `S=C1NC2=C(CNC/C2=C\c2ccccc2)C(c2ccccc2)N1` (stereo not given), the figures for the Ratio IC50 in assay [1], in assay [2] and in assay [3] were 2, 5.09 and 0.2, respectively. The figures for the IC50 against Cholinesterase and against Acetylcholinesterase were 3.78 µM and 19.3 µM, respectively.
For `COc1ccccc1/C=C1\CNCC2=C1NC(=S)NC2c1ccccc1OC` (stereo not given), in that order: 16, 0.67, 1.47, 1.18 µM and 0.8 µM.
For `Fc1ccccc1/C=C1\CNCC2=C1NC(=S)NC2c1ccccc1F` (stereo not given) the same measures were 2, 6.21, 0.16, 6.5 µM and 40.4 µM.
For `O=C1NC2=C(CNC/C2=C\c2ccc(Cl)cc2Cl)C(c2ccc(Cl)cc2Cl)N1` (stereo not given), in that order: 2, 1.26, 0.79, 23.5 µM and 29.9 µM.
As for `S=C1NC2=C(CNC/C2=C\c2ccc(Cl)cc2Cl)C(c2ccc(Cl)cc2Cl)N1` (stereo not given), the Ratio IC50 was found to be 2 in assay [1], 0.67 in assay [2] and 1.5 in assay [3]. Moreover, the IC50 against Cholinesterase came out at 49.8 µM; against Acetylcholinesterase it was 26.3 µM.
For `Cc1ccccc1/C=C1\CNCC2=C1NC(=O)NC2c1ccccc1C` (stereo not given) the same measures were 2, 7.74, 0.13, 5.22 µM and 40.4 µM.
For `S=C1NC2=C(CNC/C2=C\c2cccc3ccccc23)C(c2cccc3ccccc23)N1` (stereo not given), in that order: 2, 0.25, 4.07, 5.58 µM and 1.37 µM.
For `O=C1NC2=C(CNC/C2=C\c2cccc3ccccc23)C(c2cccc3ccccc23)N1` (stereo not given) the same measures were 2, 2.44, 0.41, 5.39 µM and 13.2 µM.
For the compound `S=C1NC2=C(CNC/C2=C\c2ccc(Br)cc2)C(c2ccc(Br)cc2)N1` (stereo not given), the results for the Ratio IC50 in assay [1], in assay [2] and in assay [3] were 12, 7.2 and 0.14, respectively. Besides, the IC50 was determined as 1.65 µM on Cholinesterase and 11.9 µM against Acetylcholinesterase.
For `Fc1ccc(/C=C2\CNCC3=C2NC(=S)NC3c2ccc(F)cc2)cc1` (stereo not given) the same measures were 2, 1.29, 0.77, 28.8 µM and 37.2 µM.
For the compound `O=C1NC2=C(CNC/C2=C\c2ccc(Br)cc2)C(c2ccc(Br)cc2)N1` (stereo not given), the Ratio IC50 was determined as 2 in assay [1], 2.54 in assay [2] and 0.39 in assay [3]. The results for the IC50 on Cholinesterase and against Acetylcholinesterase were 6.22 µM and 15.9 µM, respectively.
For `Cc1ccc(/C=C2\CNCC3=C2NC(=O)NC3c2ccc(C)cc2)cc1` (stereo not given), the Ratio IC50 in assay [1] is 2; in assay [2], 6.56; in assay [3], 0.15. The IC50 at Cholinesterase was 7.09 µM; against Acetylcholinesterase it was 46.5 µM.
On to `O=C1NC2=C(CNC/C2=C\c2ccccc2)C(c2ccccc2)N1` (stereo not given), for which the results for the Ratio IC50 in assay [1], in assay [2] and in assay [3] were 2, 24 and 0.04, respectively. The IC50 on Cholinesterase is 2.86 µM; at Acetylcholinesterase, 68.7 µM.
As to `O=[N+]([O-])c1cccc(/C=C2\CNCC3=C2NC(=S)NC3c2cccc([N+](=O)[O-])c2)c1` (stereo not given), the Ratio IC50 in assay [1] worked out at 2; in assay [2], 4.25; in assay [3], 0.24. Also, the IC50 on Cholinesterase was found to be 8.09 µM; against Acetylcholinesterase it was 34.3 µM.

For orientation: IC50 means the point on the concentration scale where inhibition reaches its midpoint. A high value points to a need for much substance.
